Results as given in ChEMBL document CHEMBL3872285, “Discovery of a Potent, Selective, and Orally Available PI3Kδ Inhibitor for the Treatment of Inflammatory Diseases” (ACS Med Chem Lett, 2017).

Experiments:
[1] = biological target: PI3-kinase p110-delta/p85-alpha (Homo sapiens, UniProt O00329); test: Inhibition of full length recombinant human N-terminal His6-tagged PI3K p110delta/human p85alpha expressed in baculovirus infected sf21 cells using PIP2 as substrate preincubated for 30 mins followed by substrate addition by HTRF assay
[2] = biological target: T1, Phosphatidylinositol 4,5-bisphosphate 3-kinase catalytic subunit delta isoform (Homo sapiens, UniProt O00329); test: Inhibition of PI3Kdelta in human THP1 cells assessed as reduction in MCSF-stimulated akt phosphorylation at Thr308 preincubated for 30 mins followed by MCSF stimulation for 3 mins by ELISA; type: cell-based, THP-1
T1 sequence (O00329 whole entry): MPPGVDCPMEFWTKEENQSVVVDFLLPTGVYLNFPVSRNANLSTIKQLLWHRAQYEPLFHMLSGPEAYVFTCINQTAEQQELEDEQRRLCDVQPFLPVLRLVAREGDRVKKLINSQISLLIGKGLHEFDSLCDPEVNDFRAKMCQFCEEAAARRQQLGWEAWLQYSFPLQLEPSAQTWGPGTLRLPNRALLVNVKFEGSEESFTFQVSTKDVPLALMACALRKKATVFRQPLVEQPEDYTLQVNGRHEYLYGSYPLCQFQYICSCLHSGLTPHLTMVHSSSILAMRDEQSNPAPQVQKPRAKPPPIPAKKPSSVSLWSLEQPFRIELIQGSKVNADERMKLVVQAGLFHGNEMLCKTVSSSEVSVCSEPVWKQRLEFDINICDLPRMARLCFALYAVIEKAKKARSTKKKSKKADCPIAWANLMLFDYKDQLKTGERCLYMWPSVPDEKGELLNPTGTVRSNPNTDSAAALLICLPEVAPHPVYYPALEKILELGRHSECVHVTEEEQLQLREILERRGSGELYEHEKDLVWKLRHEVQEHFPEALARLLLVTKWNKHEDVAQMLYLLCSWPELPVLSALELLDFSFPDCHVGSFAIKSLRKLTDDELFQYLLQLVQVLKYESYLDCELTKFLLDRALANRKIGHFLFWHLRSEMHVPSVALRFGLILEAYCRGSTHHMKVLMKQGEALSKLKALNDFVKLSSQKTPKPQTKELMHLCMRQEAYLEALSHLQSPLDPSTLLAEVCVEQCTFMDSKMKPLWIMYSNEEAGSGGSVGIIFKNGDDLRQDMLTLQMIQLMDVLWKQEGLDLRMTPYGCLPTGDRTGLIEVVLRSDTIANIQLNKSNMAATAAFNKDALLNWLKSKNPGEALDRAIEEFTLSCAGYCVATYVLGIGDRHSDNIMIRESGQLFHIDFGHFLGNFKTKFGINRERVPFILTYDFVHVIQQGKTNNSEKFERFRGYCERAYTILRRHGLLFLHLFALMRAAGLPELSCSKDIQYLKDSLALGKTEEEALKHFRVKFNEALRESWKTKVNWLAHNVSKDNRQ
Method in brief: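 THP-1 cells exposed to compound for 30 min, then stimulated with MCSF at EC80 for 3 min; lysates assayed by ELISA for pAkt (Thr308).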

[3] = Drug metabolism in rat liver microsomes assessed as disappearance of parent compound at 5 uM after 30 mins in presence of NADPH by UPLC-MS/MS analysis
[4] = Drug metabolism in human liver microsomes assessed as disappearance of parent compound at 5 uM after 30 mins in presence of NADPH by UPLC-MS/MS analysis
[5] = AUC in Wistar rat at 1 mg/kg, iv; type: ADME, organism-based; conditions: in vivo
Method in brief: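 Wistar rats received a single 1 mg/kg intravenous dose. Plasma samples were collected and AUC was calculated from them, along with half-life, clearance and steady-state volume of distribution. Values are means of two animals (n=2).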

[6] = Volume of distribution at steady state in Wistar rat at 1 mg/kg, iv; type: ADME, organism-based; conditions: in vivo, read-out: Vdss
[7] = Half life in Wistar rat at 1 mg/kg, iv; type: ADME, organism-based; conditions: in vivo
[8] = Clearance in Wistar rat at 1 mg/kg, iv; conditions: in vivo
Rattus norvegicus [9] = test: In vivo inhibition of PI3Kdelta in Wistar rat assessed as reduction in ConA-induced increase in plasma IL2 production administered through oral gavage 1 hr prior to ConA measured 90 mins post ConA challenge by ELISA; type: functional; conditions: read-out: ID50 (the source's name)
[10] = Half life in Beagle dog at 1 mg/kg, iv through bolus administration; type: ADME, organism-based, Canis lupus familiaris; conditions: in vivo
[11] = AUC in Beagle dog at 1 mg/kg, iv through bolus administration; type: ADME, organism-based, Canis lupus familiaris; conditions: in vivo
[12] = Apparent volume of distribution in Beagle dog at 1 mg/kg, iv through bolus administration; type: ADME, organism-based, Canis lupus familiaris; conditions: in vivo, read-out: Vz
Rattus norvegicus [13] = test: Anti-inflammatory activity in Brown Norway rat assessed as reduction in OVA-induced eosinophil infilteration to bronchoalveolar lavage administered orally bid 1 hr prior to OVA challenge on day 14 and 6 hrs post OVA challenge on day 21 measured 24 hrs post last OVA challenge by microscopic method; type: functional; conditions: po, read-out: ID50 (the source's name)
[14] = Oral bioavailability in Wistar rat at 1 mg/kg administered via gavage; type: ADME, organism-based; conditions: in vivo
[15] = Apparent volume of distribution in Wistar rat at 1 mg/kg, iv; type: ADME, organism-based; conditions: in vivo, read-out: Vz
[16] = Clearance in Beagle dog at 1 mg/kg, iv through bolus administration; conditions: in vivo

PI3-kinase p110-delta/p85-alpha, sequence (P27986 whole entry, one chain of several, canonical isoform): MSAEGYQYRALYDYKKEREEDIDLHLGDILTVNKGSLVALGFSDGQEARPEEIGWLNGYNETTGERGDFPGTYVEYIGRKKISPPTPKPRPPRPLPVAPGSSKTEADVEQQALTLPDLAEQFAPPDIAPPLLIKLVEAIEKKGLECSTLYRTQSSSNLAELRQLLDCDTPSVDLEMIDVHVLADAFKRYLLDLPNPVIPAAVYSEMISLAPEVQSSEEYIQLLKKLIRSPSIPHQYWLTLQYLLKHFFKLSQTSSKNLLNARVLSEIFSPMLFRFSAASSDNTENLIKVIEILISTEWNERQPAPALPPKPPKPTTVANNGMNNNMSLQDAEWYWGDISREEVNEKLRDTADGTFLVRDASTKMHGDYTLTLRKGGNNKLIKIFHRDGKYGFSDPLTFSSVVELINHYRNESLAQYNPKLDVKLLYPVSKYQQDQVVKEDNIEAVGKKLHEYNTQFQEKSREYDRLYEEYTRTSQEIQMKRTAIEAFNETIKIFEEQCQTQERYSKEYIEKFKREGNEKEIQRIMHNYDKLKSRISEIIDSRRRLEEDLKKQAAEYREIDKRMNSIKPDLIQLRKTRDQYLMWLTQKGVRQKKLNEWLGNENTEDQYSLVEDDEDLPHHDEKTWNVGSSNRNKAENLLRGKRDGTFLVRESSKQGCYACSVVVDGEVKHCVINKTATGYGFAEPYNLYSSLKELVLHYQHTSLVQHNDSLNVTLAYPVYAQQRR

IC50 [1]	IC50 [2]	metabolised at 0.5 h, 5 µM [3]	metabolised at 0.5 h, 5 µM [4]	Structure (SMILES)	also measured
110 nM				Cc1ccccc1-n1c(Cn2cnc3c(N)ncnc32)nn2ccc(C)c2c1=O	
610 nM	1600 nM			N#Cc1c(N)ncnc1NC(CC(F)(F)F)c1nn2cccc2c(=O)n1-c1ccccc1 (stereo not given)	
11 nM	18 nM	32%	32%	CC[C@H](Nc1ncnc(N)c1C#N)c1nn2cccc2c(=O)n1-c1ccccc1	
10 nM	7 nM	18%	30%	C[C@H](Nc1ncnc2[nH]cnc12)c1nn2cccc2c(=O)n1-c1ccccc1	
1800 nM		32%	30%	CC[C@@H](Nc1ncnc2[nH]cnc12)c1nn2cccc2c(=O)n1-c1ccccc1	
1.1 nM	1.6 nM	44%	80%	Cc1ccn2nc([C@H](C)Nc3ncnc(N)c3C#N)n(-c3ccccc3)c(=O)c12	
75 nM				Cc1ccn2nc(C(C)n3cnc4c(N)ncnc43)n(-c3ccccc3)c(=O)c12 (stereo not given)	
4.8 nM	16 nM		7%	N#Cc1c(N)ncnc1N[C@@H](CCO)c1nn2cccc2c(=O)n1-c1ccccc1	AUC [5]: 450 ng·h/mL; Vd [6]: 1.6 L/kg; half-life [7]: 1.1 h; clearance [8]: 36.8 mL/min/kg
73 nM	210 nM			C[C@H](Nc1ncnc(N)c1F)c1nn2cccc2c(=O)n1-c1ccccc1	
4 nM	11 nM	24%	22%	C[C@H](Nc1ncnc(N)c1C#N)c1nn2c(C#N)ccc2c(=O)n1-c1ccccc1	
17 nM	51 nM	23%	34%	C[C@H](Nc1ncnc(N)c1C#N)c1nn2cc(F)cc2c(=O)n1-c1ccccc1	
8.8 nM	11 nM	54%	82%	Cc1ccc2c(=O)n(-c3ccccc3)c([C@H](C)Nc3ncnc(N)c3C#N)nn12	
60 nM		100%	86%	C[C@H](Nc1ccnc2ccnn12)c1nn2cccc2c(=O)n1-c1ccccc1	
3.1 nM	6.5 nM	30%	26%	C[C@H](Nc1nc(N)nc2[nH]cnc12)c1nn2cccc2c(=O)n1-c1ccccc1	
13 nM	51 nM	24%	31%	N#Cc1c(N)ncnc1NC(CO)c1nn2cccc2c(=O)n1-c1ccccc1 (single isomer, unassigned)	
				CC[C@H](Nc1ncnc2[nH]cnc12)c1nc2cccc(F)c2c(=O)n1-c1ccccc1 [IDELALISIB]	AUC [5]: 512 ng·h/mL; ED50 (Rattus norvegicus [9]): 1.6 mg/kg; half-life [10]: 1.6 h; AUC [11]: 924 ng·h/mL; Vd [12]: 2.5 L/kg; ED50 (Rattus norvegicus [13]): 15 mg/kg; half-life [7]: 0.8 h; bioavailability [14]: 68%; Vd [15]: 2.2 L/kg

IC50 [1]	IC50 [2]	metabolised at 0.5 h, 5 µM [3]	metabolised at 0.5 h, 5 µM [4]	Structure (SMILES)	also measured
1.1 nM	3.8 nM	9%	13%	C[C@H](Nc1ncnc(N)c1C#N)c1nn2ccc(F)c2c(=O)n1-c1ccccc1	
25 nM		38%	49%	CC[C@H](Nc1ncnc2[nH]cnc12)c1nn2cccc2c(=O)n1-c1ccccc1	
4.6 nM	6.6 nM	46%	48%	N#Cc1c(N)ncnc1N1CCC[C@H]1c1nn2cccc2c(=O)n1-c1ccccc1	
3 nM		16%	37%	C[C@H](Nc1ncnc(N)c1C#N)c1nn2ccc(C(F)(F)F)c2c(=O)n1-c1ccccc1	AUC [5]: 2040 ng·h/mL; half-life [10]: 4.2 h; AUC [11]: 3940 ng·h/mL; Vd [12]: 1.5 L/kg; clearance [16]: 4.2 mL/min/kg; half-life [7]: 3.3 h; bioavailability [14]: 113%; clearance [8]: 8.6 mL/min/kg; Vd [15]: 2.4 L/kg
9 nM	47 nM	48%	58%	C[C@H](Nc1ncnc2[nH]cc(F)c12)c1nn2cccc2c(=O)n1-c1ccccc1	
52 nM	150 nM	44%	49%	C[C@H](Nc1ncnc2[nH]ccc12)c1nn2cccc2c(=O)n1-c1ccccc1	
4.3 nM	35 nM	7%	23%	C[C@H](Nc1ncnc(N)c1C#N)c1nn2ccc(CO)c2c(=O)n1-c1ccccc1	
57 nM	210 nM	14%	23%	C[C@H](Nc1ncnc(N)c1C#N)c1nn2ccnc2c(=O)n1-c1ccccc1	
91 nM	76 nM	25%	33%	C[C@H](Nc1nc(N)nc(N)n1)c1nn2cccc2c(=O)n1-c1ccccc1	
12 nM		51%	43%	C[C@H](Nc1ncnc(N)c1C(F)(F)F)c1nn2cccc2c(=O)n1-c1ccccc1	
71 nM	380 nM			C[C@H](Nc1ncnc(N)c1C#N)c1nn2c(C(F)(F)F)ccc2c(=O)n1-c1ccccc1	
1200 nM				C[C@H](Nc1cc(N)ncn1)c1nn2cccc2c(=O)n1-c1ccccc1	
3400 nM				N#Cc1c(N)ncnc1NC1(c2nn3cccc3c(=O)n2-c2ccccc2)CC1	
		15%	24%	C[C@H](Nc1ncnc(N)c1C#N)c1nn2cccc2c(=O)n1-c1ccccc1	AUC [5]: 386 ng·h/mL; Vd [6]: 1.9 L/kg; half-life [7]: 0.9 h; clearance [8]: 43.5 mL/min/kg
31 nM	370 nM	30%	35%	N#Cc1c(N)ncnc1N1CC(F)(F)C[C@H]1c1nn2cccc2c(=O)n1-c1ccccc1	
